Test results from ChEMBL document CHEMBL1932940, “Xanthohumol induces apoptosis in human malignant glioblastoma cells by increasing reactive oxygen species and activating MAPK pathways” (J Nat Prod, 2011).
The source made the active and inactive calls. No cut-off for these calls is given here.

Assays:
T98G [1] = assay: Anticancer activity against human T98G cells assessed as decrease in cell viability at 50 uM after 48 hrs by MTT assay; assay type: functional
Outline: (§1)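 Cells (T98G, U87-MG, NHA; 3 × 10^4 per well) plated, next day exposed to serial dilutions (1−50 μM) for 48 h at 37 °C, 5% CO2. MTT (5 mg/mL) added for 3 h; crystals solubilized in 50% DMF/20% SDS pH 4.5; OD at 620 nm. Viability = % of DMSO (0.1% final) controls. Means ± SEM, three experiments in triplicate.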

U-87MG ATCC = assay: Anticancer activity against human U87MG cells assessed as decrease in cell viability at 50 uM after 48 hrs by MTT assay; assay type: functional, cell-based; outline: as §1
[2] = Cytotoxicity against normal human astrocytes assessed as decrease in cell viability after 48 hrs by MTT assay; assay type: cell-based; conditions: astrocyte; outline: as §1
T98G [3] = assay: Induction of cell cycle arrest in human T98G cells assessed as accumulation at G0/G1 phase at 1 to 20 uM after 48 hrs by flow cytometric analysis; assay type: functional, cell-based
Outline: (§2)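 2 × 10^5 cells per dish exposed 48 h (1−20 μM per legend); harvested, fixed in cold 70% ethanol at −20 °C, stained with propidium iodide plus RNase A (100 U/mL) 30 min at room temperature; percentage in G1, S, G2/M by flow cytometry. Three experiments in triplicate.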

T98G [4] = assay: Induction of cell cycle arrest in human T98G cells assessed as accumulation at G2/M phase at 1 to 20 uM after 48 hrs by flow cytometric analysis; assay type: functional, cell-based; outline: as §2
T98G [5] = assay: Induction of cell cycle arrest in human T98G cells assessed as accumulation at S phase at 1 to 20 uM after 48 hrs by flow cytometric analysis; assay type: functional, cell-based; outline: as §2
U-87 MG [6] = assay: Induction of cell cycle arrest in human U87MG cells assessed as accumulation at G0/G1 phase at 1 to 20 uM after 48 hrs by flow cytometric analysis; assay type: functional, cell-based; conditions: U-87MG ATCC; outline: as §2
U-87 MG [7] = assay: Induction of cell cycle arrest in human U87MG cells assessed as accumulation at G2/M phase at 1 to 20 uM after 48 hrs by flow cytometric analysis; assay type: functional, cell-based; conditions: U-87MG ATCC; outline: as §2
U-87 MG [8] = assay: Induction of cell cycle arrest in human U87MG cells assessed as accumulation at S phase at 1 to 20 uM after 48 hrs by flow cytometric analysis; assay type: functional, cell-based; conditions: U-87MG ATCC; outline: as §2
T98G [9] = assay: Induction of apoptosis in human T98G cells at 1 to 50 uM after 48 hrs by propidium iodide staining based flow cytometric analysis; assay type: functional, cell-based
Outline: (§3)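 Cells treated 1−50 μM for 24 or 48 h, washed in PBS, resuspended in 0.1% sodium citrate, 0.1% Triton X-100, 50 μg/mL propidium iodide, 30 min at 4 °C in dark. Nuclei analyzed by flow cytometry, DNA on log scale, debris gated out; percent hypodiploid (sub-G1) nuclei reported. Three experiments in triplicate.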

U-87 MG [10] = assay: Induction of apoptosis in human U87MG cells at 1 to 50 uM after 48 hrs by propidium iodide staining based flow cytometric analysis; assay type: functional, cell-based; conditions: U-87MG ATCC; outline: as §3

For `CC(C)=CCC1C(=O)C(C(=O)CC(C)C)=C(O)C(O)(CC=C(C)C)C1=O` (stereo unspecified) [HUMULONE], the Activity (T98G [1]) was “inactive”, the Activity (U-87MG ATCC) was “inactive” and the Activity [2] was “Non-toxic”. The Activity (T98G [3]) was “inactive”, the Activity (T98G [4]) was “inactive” and the Activity (T98G [5]) was “inactive”. For the same compound, the Activity (U-87 MG [6]) was “inactive”, the Activity (U-87 MG [7]) was “inactive” and the Activity (U-87 MG [8]) was “inactive”. For the same compound, the Activity (T98G [9]) was “inactive” and the Activity (U-87 MG [10]) was “inactive”.
